Among the data in ChEMBL document CHEMBL1275388, “Discovery and synthesis of novel luteolin derivatives as DAT agonists” (Bioorg Med Chem, 2010) are EC50 values, retold here.

The structures appear in SMILES notation.

Chain of Sodium-dependent dopamine transporter (P23977 whole entry): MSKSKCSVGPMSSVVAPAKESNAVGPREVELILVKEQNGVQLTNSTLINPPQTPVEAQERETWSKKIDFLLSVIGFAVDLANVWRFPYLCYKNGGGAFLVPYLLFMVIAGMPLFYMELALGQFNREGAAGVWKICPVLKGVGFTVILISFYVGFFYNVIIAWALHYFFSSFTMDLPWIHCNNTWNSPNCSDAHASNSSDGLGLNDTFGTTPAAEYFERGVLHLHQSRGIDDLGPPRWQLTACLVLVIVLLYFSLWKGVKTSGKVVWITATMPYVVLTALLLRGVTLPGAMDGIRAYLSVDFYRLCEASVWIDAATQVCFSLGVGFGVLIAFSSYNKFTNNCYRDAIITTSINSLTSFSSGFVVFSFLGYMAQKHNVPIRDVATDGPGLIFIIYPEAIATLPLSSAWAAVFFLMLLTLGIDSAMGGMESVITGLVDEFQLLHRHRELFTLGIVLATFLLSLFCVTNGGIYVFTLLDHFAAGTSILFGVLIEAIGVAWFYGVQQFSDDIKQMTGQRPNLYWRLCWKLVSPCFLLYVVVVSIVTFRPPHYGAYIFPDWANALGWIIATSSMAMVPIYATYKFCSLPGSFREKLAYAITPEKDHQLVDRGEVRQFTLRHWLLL

The assay concerns the target Sodium-dependent dopamine transporter (Rattus norvegicus, UniProt P23977). In words: Agonist activity at rat DAT expressed in CHO cells. The format is functional, cell-based. In short, it runs like this: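 CHO cell lines constructed to stably express DAT were used to measure DAT agonistic activity, reported as EC50.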
Regarding `CC(=O)Oc1cc(O)cc2oc(-c3ccc(O)c(O)c3)cc(=O)c12`, it took 5.37 µM to reach a half-maximal effect (EC50). Turning to `CCC(=O)Oc1cc(O)cc2oc(-c3ccc(O)c(O)c3)cc(=O)c12`, a half-maximal response (EC50) required 31 µM. This EC50 is about 5.8-fold higher than that of the compound before. Turning to `CCCC(=O)Oc1cc(O)cc2oc(-c3ccc(O)c(O)c3)cc(=O)c12`, the EC50 is 1.82 µM. In turn, `CC(C)C(=O)Oc1cc(O)cc2oc(-c3ccc(O)c(O)c3)cc(=O)c12` yielded an EC50 of 0.046 µM. Regarding `CCCCC(=O)Oc1cc(O)cc2oc(-c3ccc(O)c(O)c3)cc(=O)c12`, it took 0.869 µM to reach a half-maximal effect (EC50). Compound `CC(C)CCC(=O)Oc1cc(O)cc2oc(-c3ccc(O)c(O)c3)cc(=O)c12` came in with an EC50 of 2.71 µM.

`CCCCCCCC(=O)Oc1cc(O)cc2oc(-c3ccc(O)c(O)c3)cc(=O)c12` had an EC50 of 8.56 µM. With `O=C(Oc1cc(O)cc2oc(-c3ccc(O)c(O)c3)cc(=O)c12)c1ccccc1` the figure was 11.2 µM; with `Cc1ccc(C(=O)Oc2cc(O)cc3oc(-c4ccc(O)c(O)c4)cc(=O)c23)cc1`, 6.92 µM. Take `COc1cc(O)cc2oc(-c3ccc(O)c(O)c3)cc(=O)c12`: the midpoint of the response, the EC50, lay at 4.35 µM. Next, `CCOc1cc(O)cc2oc(-c3ccc(O)c(O)c3)cc(=O)c12`: 2.21 µM. The compound `CCCOc1cc(O)cc2oc(-c3ccc(O)c(O)c3)cc(=O)c12` had an EC50 of 3.07 µM. `CC(C)Oc1cc(O)cc2oc(-c3ccc(O)c(O)c3)cc(=O)c12`: a half-maximal effect (EC50) was put at 5.43 µM. With `CCCCOc1cc(O)cc2oc(-c3ccc(O)c(O)c3)cc(=O)c12` the figure was 2.4 µM.

In turn, `CC(C)COc1cc(O)cc2oc(-c3ccc(O)c(O)c3)cc(=O)c12` displayed an EC50 of 4.8 µM. Compound `CC(C)CCOc1cc(O)cc2oc(-c3ccc(O)c(O)c3)cc(=O)c12` gave an EC50 of 3.43 µM. This EC50 and that of the compound before are within 1.5-fold of each other. For the compound `CCCCCCOc1cc(O)cc2oc(-c3ccc(O)c(O)c3)cc(=O)c12`, a half-maximal response (EC50) required 4.58 µM.

For `CCCCCCCCOc1cc(O)cc2oc(-c3ccc(O)c(O)c3)cc(=O)c12`, the midpoint of the response, the EC50, lay at 16.5 µM. Compared with the last compound, the EC50 is about 3.6-fold higher. With `CCCCCCCCCCOc1cc(O)cc2oc(-c3ccc(O)c(O)c3)cc(=O)c12`, a half-maximal effect (EC50) was put at 33 µM. `O=c1cc(-c2ccc(O)c(O)c2)oc2cc(O)cc(OCCCCc3ccccc3)c12` displayed an EC50 of 2.59 µM. `CCC(=O)Oc1cc(O)c2c(=O)cc(-c3ccc(O)c(O)c3)oc2c1` showed an EC50 of 1.7 µM.

On to `CCCC(=O)Oc1cc(O)c2c(=O)cc(-c3ccc(O)c(O)c3)oc2c1`, for which the concentration for a half-maximal effect (EC50) came to 1.69 µM. Compound `CC(C)C(=O)Oc1cc(O)c2c(=O)cc(-c3ccc(O)c(O)c3)oc2c1` displayed an EC50 of 1.38 µM. In the case of `COc1cc(OC)c2c(=O)cc(-c3ccc(O)c(O)c3)oc2c1`, the response was half-maximal at 3.42 µM (EC50).

`CCOc1cc(-c2cc(=O)c3c(O)cc(O)cc3o2)ccc1O` gave a concentration giving a half-maximal response (EC50) of 12.9 µM. Consider `O=c1cc(-c2ccc(O)c(O)c2)oc2cc(O)cc(O)c12` [LUTEOLIN], for which the EC50 was 1.45 µM.
